Test results reported in ChEMBL document CHEMBL4359903, “1,2,4-Oxadiazole derivatives targeting EGFR and c-Met degradation in TKI resistant NSCLC” (Eur J Med Chem, 2019).
Activity calls are given as the source filed them. The calls are words filed in the database; no cut-off is given here.

Assays:
[1] = system: NCI-H1975; assay: Cell cycle arrest in human NCI-H1975 cells harbouring EGFR L858R/T790M double mutant assessed as increase in cells accumulation at G2/M phase at 0.2 to 0.6 uM incubated for 48 hrs by propidium iodide based flow cytometry; type: functional
Method in brief: (§1)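 Cells plated at 3 × 10^5 per 6-cm dish and left overnight, then treated for 24 h and 48 h. Pellets fixed in 70% ethanol and stained with 40 µg/ml propidium iodide plus 20 µg/ml RNase A, 30 min on ice in the dark. DNA content read on a FACSCalibur flow cytometer.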

[2] = target: Hepatocyte growth factor receptor (Homo sapiens) (UniProt P08581); assay: Induction of c-MET degradation in human CL68 cells harbouring EGFR delE746-A750/T790M assessed as reduction in c-Met expression at 0.2 to 0.6 uM incubated for 48 hrs by Western blot analysis; type: cell-based
Sequence of Hepatocyte growth factor receptor (Homo sapiens) (P08581 whole entry): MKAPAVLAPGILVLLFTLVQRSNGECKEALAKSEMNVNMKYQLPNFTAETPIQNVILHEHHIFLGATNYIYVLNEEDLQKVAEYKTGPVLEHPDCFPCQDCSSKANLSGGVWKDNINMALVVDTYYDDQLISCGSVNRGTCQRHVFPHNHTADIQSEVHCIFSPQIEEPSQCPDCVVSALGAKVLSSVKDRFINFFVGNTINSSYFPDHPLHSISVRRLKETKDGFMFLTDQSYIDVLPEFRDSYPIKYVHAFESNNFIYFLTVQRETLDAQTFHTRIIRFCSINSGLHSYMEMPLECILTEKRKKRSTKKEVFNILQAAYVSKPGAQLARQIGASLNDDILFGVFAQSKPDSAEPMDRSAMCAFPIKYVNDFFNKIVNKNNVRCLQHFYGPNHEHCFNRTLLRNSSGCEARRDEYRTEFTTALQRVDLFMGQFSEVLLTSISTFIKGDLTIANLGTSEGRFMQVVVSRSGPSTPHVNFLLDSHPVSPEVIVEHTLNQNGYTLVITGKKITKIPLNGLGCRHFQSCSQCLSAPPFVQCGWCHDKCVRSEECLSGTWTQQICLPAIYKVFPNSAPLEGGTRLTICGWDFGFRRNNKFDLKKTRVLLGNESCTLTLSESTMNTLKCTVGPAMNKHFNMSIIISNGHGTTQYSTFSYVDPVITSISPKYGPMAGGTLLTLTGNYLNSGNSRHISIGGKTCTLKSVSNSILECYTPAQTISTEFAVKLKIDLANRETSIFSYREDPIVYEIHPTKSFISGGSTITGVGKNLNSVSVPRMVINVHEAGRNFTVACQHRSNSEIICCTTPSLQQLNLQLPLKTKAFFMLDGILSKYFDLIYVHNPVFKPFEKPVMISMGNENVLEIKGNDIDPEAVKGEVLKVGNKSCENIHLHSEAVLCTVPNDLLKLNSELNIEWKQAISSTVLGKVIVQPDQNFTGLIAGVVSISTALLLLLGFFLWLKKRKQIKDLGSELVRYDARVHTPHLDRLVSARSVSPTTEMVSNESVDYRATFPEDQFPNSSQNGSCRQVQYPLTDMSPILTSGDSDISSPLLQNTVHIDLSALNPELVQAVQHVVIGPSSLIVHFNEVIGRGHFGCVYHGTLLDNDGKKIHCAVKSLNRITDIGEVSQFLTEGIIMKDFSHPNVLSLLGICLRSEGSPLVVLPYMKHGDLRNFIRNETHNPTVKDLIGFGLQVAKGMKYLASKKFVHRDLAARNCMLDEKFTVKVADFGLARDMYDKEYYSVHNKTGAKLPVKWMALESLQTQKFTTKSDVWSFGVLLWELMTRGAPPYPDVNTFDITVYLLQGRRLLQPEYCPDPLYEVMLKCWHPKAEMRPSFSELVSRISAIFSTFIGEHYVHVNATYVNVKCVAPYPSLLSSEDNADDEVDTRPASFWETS
Method in brief: (§2)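 After 48 h treatment, cells were scraped and lysed in 1% SDS, 50 mM Tris-HCl pH 8.0, 10 mM EDTA with protease and phosphatase inhibitors. Lysates sonicated, protein measured by BCA, equal amounts run on SDS-PAGE and blotted to nitrocellulose. Primary antibodies (EGFR, c-Met, S473-Akt, Akt, GAPDH) used at 1:1000 overnight at 4 °C, HRP secondaries at 1:5000, ECL detection.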

[3] = system: PC-9; assay: Cell cycle arrest in human PC9 cells harbouring EGFR delE746-A750 […] assessed as increase in cells accumulation at G2/M phase at 0.4 to 0.8 uM incubated for 48 hrs by propidium iodide based flow cytometry; type: functional; method in brief: as §1
[4] = system: NCI-H1975; assay: Antiproliferative activity against human NCI-H1975 cells harbouring EGFR L858R/T790M double mutant assessed as reduction in cell viability incubated for 72 hrs by MTT assay; type: functional, cell-based; conditions: NCI-H1975, 72 h
[5] = target: Hepatocyte growth factor receptor (Homo sapiens) (UniProt P08581); assay: Effect on c-Met degradation in human NCI-H1975 cells harboring EGFR L858R/T790M double assessed as reduction in c-Met expression at 0.2 to 0.6 uM incubated for 48 hrs by RT-PCR analysis; type: cell-based
Method in brief: (§3)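 Total RNA extracted with TRIzol from H1975 and A549 cells treated at 0.2–0.6 µM. EGFR and c-Met mRNA assessed by RT-PCR.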

[6] = Antiproliferative activity against human CL68 cells harbouring EGFR delE746-A750/T790M mutant assessed as reduction in cell viability incubated for 72 hrs by MTT assay; type: functional, cell-based
[7] = target: Hepatocyte growth factor receptor (Homo sapiens) (UniProt P08581); assay: Induction of c-MET degradation in human PC9 cells harbouring EGFR delE746-A750 assessed as reduction in c-Met expression at 0.2 to 0.6 uM incubated for 48 hrs by Western blot analysis; type: cell-based; method in brief: as §2
[8] = system: A549; assay: Cell cycle arrest in human A549 cells assessed as increase in accumulation of cells at G2/M phase at 0.2 to 0.6 uM incubated for 48 hrs by propidium iodide based flow cytometry; type: functional; method in brief: as §1
[9] = system: Epidermal growth factor receptor (Homo sapiens), P00533 [L858R,T790M]; assay: Induction of EGFR L858R/T790M double mutant degradation in human NCI-H1975 cells assessed as reduction in Akt phosphorylation at 0.2 to 0.6 uM incubated for 48 hrs by Western blot analysis; type: cell-based; method in brief: as §2
[10] = target: Hepatocyte growth factor receptor (Homo sapiens) (UniProt P08581); assay: Induction of c-MET degradation in wild type human A549 cells assessed as reduction in c-Met expression at 0.2 to 0.6 uM incubated for 48 hrs by immunoblot analysis; type: cell-based; method in brief: as §2
[11] = target: Epidermal growth factor receptor (Homo sapiens) (UniProt P00533); assay: Effect on EGFR degradation in wild type human A549 cells assessed as reduction in EGFR mRNA expression at 0.2 to 0.6 uM incubated for 48 hrs by RT-PCR analysis; type: cell-based; method in brief: as §3
[12] = target: Epidermal growth factor receptor (Homo sapiens) (UniProt P00533); assay: Induction of EGFR degradation in human MDA-MB-231 cells assessed as reduction in EGFR expression incubated for 48 hrs by immunoblot analysis; type: cell-based; method in brief: as §2
[13] = system: CL97; assay: Cell cycle arrest in human CL97 cells harbouring EGFR G719A/T790M mutant assessed as increase in cells accumulation at G2/M phase at 0.4 to 0.8 uM incubated for 48 hrs by propidium iodide based flow cytometry; type: functional; method in brief: as §1
[14] = Antiproliferative activity against human CL68 cells harbouring EGFR delE746-A750/T790M mutant assessed as reduction in cell viability incubated for 48 hrs by MTT assay; type: functional, cell-based
Method in brief: (§4)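 Cells seeded at 5000 per well in 10% FBS and left overnight, then exposed to agent or DMSO in 5% FBS for 48 h. MTT added for 1 h, dye dissolved in DMSO, absorbance read at 570 nm. Viability given as percent of vehicle control. At least three independent experiments, means ± SD.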

[15] = system: Epidermal growth factor receptor (Homo sapiens), P00533 [L858R,T790M]; assay: Induction of EGFR L858R/T790M double mutant degradation in human NCI-H1975 cells assessed as change in EGFR expression at 0.2 to 0.6 uM incubated for 48 hrs by RT-PCR analysis; type: cell-based; method in brief: as §3
[16] = system: A549; assay: Antiproliferative activity against wild type human A549 cells assessed as reduction in cell viability incubated for 48 hrs by MTT assay; type: functional, cell-based; conditions: A549, 48 h; method in brief: as §4
[17] = system: PC-9; assay: Antiproliferative activity against human PC9 cells harbouring EGFR delE746-A750 mutant assessed as reduction in cell viability incubated for 72 hrs by MTT assay; type: functional, cell-based; conditions: PC-9, 72 h
[18] = system: CL97; assay: Antiproliferative activity against human CL97 cells harbouring EGFR G719A/T790M mutant assessed as reduction in cell viability incubated for 48 hrs by MTT assay; type: functional, cell-based; conditions: CL97, 48 h; method in brief: as §4
[19] = system: Epidermal growth factor receptor (Homo sapiens), P00533 [G719A,T790M]; assay: Induction of EGFR G719A/T790M mutant degradation in human CL97 cells assessed as reduction in Akt phosphorylation at 0.4 to 0.8 uM incubated for 48 hrs by Western blot analysis; type: cell-based; method in brief: as §2
[20] = system: NCI-H1975; assay: Antitumor activity against human NCI-H1975 cells harbouring EGFR L858R/T790M double mutant xenografted in athymic Nude-Foxn1nu BALB/c mouse assessed as tumor growth inhibition at 150 mg/kg, po administered once daily via gavage for 20 days measured twice a week by caliper method relative to control; type: functional; conditions: 480 h, read-out: TGI
Method in brief: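 Female Balb/c nude mice, 5 weeks old, injected subcutaneously in the right flank with 10^6 H1975 cells in 0.1 ml. Randomized at about 50 mm3, n = 8 per group. Gavaged once daily for 20 days with vehicle (10% DMSO/0.1% Tween 80/0.5% methylcellulose in sterile water) or 50 or 150 mg/kg. Calipers, V = width² × length × 0.52; volume and body weight twice weekly; Student's t-test.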

[21] = system: Epidermal growth factor receptor (Homo sapiens), P00533 [UNDEFINED MUTATION]; assay: Induction of EGFR E746-A750 deletion/T790M mutant degradation in human CL68 cells assessed as Akt phosphorylation at 0.4 to 0.8 uM incubated for 48 hrs by Western blot analysis; type: cell-based; method in brief: as §2

- Activity [2]: Active
- IC50 [4]: 300 nM
- Activity [5]: inactive
- Activity [7]: Active
- Activity [9]: Active
- Activity [10]: Active
- Activity [11]: inactive
- Activity [12]: Active
- Activity [15]: inactive
- IC50 [16]: 300 nM
- IC50 [17]: 500 nM
- Activity [19]: Active
- Activity [21]: inactive
SMILES: O=C(Nc1cccc(-c2nc(-c3ccc(NC(=O)c4cccnc4)cc3Cl)no2)c1)Nc1ccc(NC(=O)C2CC2)c(C(F)(F)F)c1
- Activity [1]: Active
- Activity [3]: Active
- IC50 [6]: 400 nM
- Activity [8]: Active
- Activity [13]: Active
- IC50 [14]: 500 nM
- IC50 [18]: 600 nM
- inhibition in vivo at 150 mg/kg [20]: 60%
